{"source": "paper PMC4593655", "about": "(Bioorganic & medicinal chemistry, 2015)", "key": {"[1]": {"test_system": "NCI full panel of 60 cell lines", "assay": "NCI 5-dose assay, full panel overview", "format": "cell-based, human", "details": "for CC50: Homo sapiens, 60 cell, read-out: pLC50 MG_MID (converted); for cytotoxicity in NCI screen: in words; for pTGI MG_MID: mean graph midpoint over all tested cell lines; for pTGI No. giving positive results: number of cell lines for which TGI ≤100 μM; for cellular lines with 50% growth inhibition at submicromolar concentrations: number of cell lines of those tested", "how_it_was_run": "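Five-dose NCI standard protocol screen of test compound against 60 human tumour lines from nine cancer types. pGI₅₀, pTGI and pLC₅₀ are −log molar concentrations giving 50% net growth inhibition, total growth inhibition and 50% net cell death. MG_MID is the arithmetic mean over all tested lines. Counts give the lines with each value ≤100 μM. Where an effect was not reached, the highest tested concentration was used.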"}, "purified tubulin": {"test_system": "purified tubulin", "assay": "Assembly of purified tubulin", "format": "biochemical", "details": "data not presented"}, "tubulin": {"test_system": "tubulin", "assay": "Inhibition of colchicine binding to tubulin", "details": "data not presented"}, "K562 cells [2]": {"test_system": "K562 cells", "assay": "Cell morphology under light microscopy", "format": "cell-based, human", "details": "K562, 48 h, 10 and 25 μM", "how_it_was_run": "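K562 cells, cultured in medium with 5% FBS, 100 U/mL penicillin and 100 μg/mL streptomycin at 37 °C under 5% CO₂, were seeded at 8 × 10³/well and exposed to test compound for 48 h alongside untreated control. Morphology was then examined by light microscopy at 200× magnification.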"}, "K562 cells [3]": {"test_system": "K562 cells", "assay": "Hoechst 33342 nuclear staining, fluorescence microscopy", "format": "cell-based, human", "details": "10 μM, 48 h", "how_it_was_run": "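K562 cells were plated at 8 × 10³/well on poly-D-lysine-coated plates and left to adhere overnight. They were prestained with Hoechst 33342 in medium for 30 min, washed with PBS and resuspended in medium, then given test compound or vehicle for 48 h.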"}, "K562 cells [4]": {"test_system": "K562 cells", "assay": "Annexin V-FITC/PI staining flow cytometry", "format": "cell-based, human", "details": "10 μM, 24 h", "how_it_was_run": "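K562 cells were grown in RPMI 1640 with 5% FBS and antibiotics at 37 °C in 5% CO₂, then exposed to test compound for 24 h. Cells were harvested, centrifuged at 800 rpm for 10 min and washed in PBS. 10⁵ cells per sample were stained with annexin V-FITC plus PI for 15 min in the dark. Flow cytometry read FL1 (530 nm) and FL3 (>575 nm) over 10,000 events. Areas: C1 necrotic, C2 late apoptotic, C3 viable, C4 early apoptotic.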"}, "pro-caspase 6": {"test_system": "pro-caspase 6", "assay": "Western blotting analysis of pro-caspase 6", "format": "cell-based, human", "details": "K562, 10 μM, 48 h", "how_it_was_run": "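K562 cells were seeded at 1.5 × 10⁵/well and treated 48 h with 10 μM test compound. Lysate protein was measured by Lowry assay, run on SDS-PAGE and transferred to nitrocellulose. Pro-caspase 3 and 6 were detected with specific alkaline phosphatase-conjugated antibodies. Loading was checked by Ponceau red and β-actin immunoblot, and bands were quantified by densitometry. Blots are representative of at least three experiments.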"}}}
{"smiles": "NC(=O)c1cc(Cl)ccc1NC(=O)COc1ccccc1", "note": "[Compound 17f, 5-Chloro-2-(2-phenoxyacetamido)benzamide]", "values": [{"measurement": "CC50", "setting": "[1]", "result": "> 100", "unit": "µM"}, {"measurement": "cytotoxicity in NCI screen", "setting": "[1]", "result": "low cytotoxicity"}, {"measurement": "pTGI MG_MID", "setting": "[1]", "result": 4.14}, {"measurement": "pTGI No. giving positive results", "setting": "[1]", "result": 10}, {"measurement": "cellular lines with 50% growth inhibition at submicromolar concentrations", "setting": "[1]", "result": "3 of 57"}, {"measurement": "effects on the assembly of purified tubulin", "setting": "purified tubulin", "result": "negligible effects"}, {"measurement": "inhibition of colchicine binding to tubulin", "setting": "tubulin", "result": "negligible effects"}]}
{"smiles": "NC(=O)c1cc(I)ccc1NC(=O)COc1ccccc1", "note": "[Compound 17j, 5-Iodo-2-(2-phenoxyacetamido)benzamide]", "values": [{"measurement": "CC50", "setting": "[1]", "result": "> 89.1", "unit": "µM"}, {"measurement": "cytotoxicity in NCI screen", "setting": "[1]", "result": "low cytotoxicity"}, {"measurement": "pTGI MG_MID", "setting": "[1]", "result": 4.45}, {"measurement": "pTGI No. giving positive results", "setting": "[1]", "result": 25}, {"measurement": "cellular lines with 50% growth inhibition at submicromolar concentrations", "setting": "[1]", "result": "44 of 56"}, {"measurement": "effects on the assembly of purified tubulin", "setting": "purified tubulin", "result": "negligible effects"}, {"measurement": "inhibition of colchicine binding to tubulin", "setting": "tubulin", "result": "negligible effects"}, {"measurement": "morphological changes", "setting": "K562 cells [2]", "result": "remarkable reduction in cell number and cell size"}, {"measurement": "nuclear morphology typical of apoptosis", "setting": "K562 cells [3]", "result": "chromatin condensation and nuclear fragmentation"}, {"measurement": "necrotic cells", "setting": "K562 cells [4]", "result": "no necrotic cells were detected"}, {"measurement": "reduction in the level of pro-caspase 6", "setting": "pro-caspase 6", "result": "−20", "unit": "%"}]}
{"smiles": "COc1ccc(NC(=O)COc2ccccc2)c(C(N)=O)c1", "note": "[Compound 17r, 5-Methoxy-2-(2-phenoxyacetamido)benzamide]", "values": [{"measurement": "CC50", "setting": "[1]", "result": "> 97.7", "unit": "µM"}, {"measurement": "cytotoxicity in NCI screen", "setting": "[1]", "result": "low cytotoxicity"}, {"measurement": "pTGI MG_MID", "setting": "[1]", "result": 4.31}, {"measurement": "pTGI No. giving positive results", "setting": "[1]", "result": 25}, {"measurement": "cellular lines with 50% growth inhibition at submicromolar concentrations", "setting": "[1]", "result": "30 of 56"}, {"measurement": "effects on the assembly of purified tubulin", "setting": "purified tubulin", "result": "negligible effects"}, {"measurement": "inhibition of colchicine binding to tubulin", "setting": "tubulin", "result": "negligible effects"}]}
{"smiles": "COc1cc(NC(=O)COc2ccccc2)c(C(N)=O)cc1OC", "note": "[Compound 17u, 4,5-Dimethoxy-2-(2-phenoxyacetamido)benzamide]", "values": [{"measurement": "CC50", "setting": "[1]", "result": "> 93.3", "unit": "µM"}, {"measurement": "cytotoxicity in NCI screen", "setting": "[1]", "result": "low cytotoxicity"}, {"measurement": "pTGI MG_MID", "setting": "[1]", "result": 4.31}, {"measurement": "pTGI No. giving positive results", "setting": "[1]", "result": 23}, {"measurement": "cellular lines with 50% growth inhibition at submicromolar concentrations", "setting": "[1]", "result": "26 of 58"}, {"measurement": "effects on the assembly of purified tubulin", "setting": "purified tubulin", "result": "negligible effects"}, {"measurement": "inhibition of colchicine binding to tubulin", "setting": "tubulin", "result": "negligible effects"}, {"measurement": "morphological changes", "setting": "K562 cells [2]", "result": "remarkable reduction in cell number and cell size"}, {"measurement": "nuclear morphology typical of apoptosis", "setting": "K562 cells [3]", "result": "chromatin condensation and nuclear fragmentation"}, {"measurement": "reduction in the level of pro-caspase 6", "setting": "pro-caspase 6", "result": "−50", "unit": "%"}]}
